In ChEMBL document CHEMBL4715806, “Asymmetric Hydroboration Approach to the Scalable Synthesis of ((1R,3S)-1-Amino-3-((R)-6-hexyl-5,6,7,8-tetrahydronaphthalen-2-yl)cyclopentyl)methanol (BMS-986104) as a Potent S1P Receptor Modulator” (J Med Chem, 2016):
Activity calls are given as the source filed them. No cut-off for these calls is given here.

Assays:
[1] = target: Sphingosine 1-phosphate receptor 1 (Homo sapiens, UniProt P21453); assay: Agonist activity at human S1P1 in HLE cell membranes incubated for 45 mins by scintillation counting based [35S]GTP-gamma-S binding assay; parameters: species or system Cell membrane
Chain of Sphingosine 1-phosphate receptor 1 (P21453 whole entry): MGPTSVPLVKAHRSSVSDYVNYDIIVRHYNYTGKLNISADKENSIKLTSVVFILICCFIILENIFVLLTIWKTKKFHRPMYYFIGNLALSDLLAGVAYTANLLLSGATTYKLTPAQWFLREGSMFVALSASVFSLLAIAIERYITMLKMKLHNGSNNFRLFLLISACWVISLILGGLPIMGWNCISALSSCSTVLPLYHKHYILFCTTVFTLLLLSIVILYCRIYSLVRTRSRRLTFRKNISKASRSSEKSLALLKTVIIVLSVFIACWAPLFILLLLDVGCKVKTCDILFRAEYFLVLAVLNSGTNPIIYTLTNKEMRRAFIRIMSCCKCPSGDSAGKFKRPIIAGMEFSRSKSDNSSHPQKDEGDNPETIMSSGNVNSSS

[2] = target: T1, Sphingosine 1-phosphate receptor 3 (Homo sapiens, UniProt Q99500); assay: Agonist activity at human S1P3 expressed in EDG3-Ga15-bla HEK293T cells incubated for 45 mins by scintillation counting based [35S]GTP-gamma-S binding assay relative to control; format: cell membranes, Cell membrane
T1 sequence (Q99500 whole entry): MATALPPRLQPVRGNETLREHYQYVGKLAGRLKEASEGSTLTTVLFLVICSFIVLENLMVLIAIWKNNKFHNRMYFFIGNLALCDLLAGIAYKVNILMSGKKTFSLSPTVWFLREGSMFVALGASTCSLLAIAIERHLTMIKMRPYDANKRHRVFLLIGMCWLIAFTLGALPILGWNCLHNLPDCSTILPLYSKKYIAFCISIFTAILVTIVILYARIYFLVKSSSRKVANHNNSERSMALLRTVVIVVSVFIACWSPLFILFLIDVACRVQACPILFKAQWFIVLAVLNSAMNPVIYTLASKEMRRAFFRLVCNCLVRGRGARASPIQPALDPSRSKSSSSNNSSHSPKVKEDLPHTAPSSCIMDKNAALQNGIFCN
Outline: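 Membranes from EDG3-Ga15-bla HEK293T cells, 3 μg protein/well, mixed with compound in 3-fold dilution series. Room temperature, 45 min. Filter capture, water washes, scintillation counting. EC50 taken at 50% of each compound's own Ymax.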

[3] = target: T1, Sphingosine 1-phosphate receptor 3; assay: Antagonist activity at human S1P3 expressed in EDG3-Ga15-bla HEK293T cells incubated for 45 mins by scintillation counting based [35S]GTP-gamma-S binding assay relative to control; format: cell membranes, Cell membrane
Cerebellum [4] = assay: Induction of remyelination in lysophosphatidylcholine-induced demyelination in CD1 mouse organotypic cerebellar slice at 0.01 to 10 nM incubated for 7 days by immunohistochemistry based three-dimensional brain cell culture assay; format: functional, tissue-based; details: dose 0.01-10 nM, time 7.0 day
Outline: (§1)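 Cerebellum from P1-2 CD1 mouse pups cut into 350 μm parasagittal slices. Cultured on inserts at 36–37 °C, 5% CO2, in MEM/horse serum/EBSS/glucose medium for 13 days. Demyelination with 0.5 mg/ml LPC overnight, then 24 h in medium, then 7 days of treatment. Slices immunostained for MBP and CBD and imaged by confocal at ×40. Myelination index = CBD+MBP double-stained area divided by CBD single-stained area. ANOVA with Dunnett test.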

Cerebellum [5] = assay: Induction of remyelination in lysophosphatidylcholine-induced demyelination in CD1 mouse organotypic cerebellar slice assessed as promotion of Purkinje cell axonal remyelination at 0.01 to 10 nM incubated for 7 days by immunohistochemistry based three-dimensional brain cell culture assay; format: functional, tissue-based; details: dose 0.01-10 nM, time 7.0 day; outline: as §1
Cerebellum [6] = assay: Induction of remyelination in lysophosphatidylcholine-induced demyelination in CD1 mouse organotypic cerebellar slice assessed as myelination index level at 0.01 to 10 nM incubated for 7 days by immunohistochemistry based three-dimensional brain cell culture assay (reference value: 50%); format: functional; details: dose 0.01-10 nM, time 7 day; outline: as §1
Mus musculus [7] = assay: Induction of lymphopenia in Balb/c mouse assessed as reduction of circulating lymphocytes at 0.5 mg/kg, po measured after 4 hrs relative to control; format: functional
Outline: (§2)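 Single oral dose to Balb/c mice in PEG300 vehicle, as solution or suspension; vehicle-only group as control. Retro-orbital bleeds at 4 h and 24 h. Lymphocyte counts read on a hematology analyzer. Expressed as % reduction of circulating lymphocytes versus the vehicle group at each time. Group means, n = 3–4 per group.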

Mus musculus [8] = assay: Induction of lymphopenia in Balb/c mouse assessed as reduction of circulating lymphocytes at 30 mg/kg, po measured after 4 hrs relative to control; format: functional; outline: as §2
Mus musculus [9] = assay: Induction of lymphopenia in Balb/c mouse assessed as reduction of circulating lymphocytes at 30 mg/kg, po measured after 24 hrs relative to control; format: functional; outline: as §2
[10] = Drug metabolism in orally dosed Balb/c mouse assessed as phosphate metabolite to parent AUC (0-24 hrs) ratio at after 24 hrs; format: ADME, organism-based; details: in vivo, po
Mus musculus [11] = assay: Induction of lymphopenia in orally dosed Balb/c mouse assessed as reduction of circulating lymphocytes measured after 24 hrs relative to control; format: functional, organism-based; outline: as §2
Mus musculus [12] = assay: Induction of lymphopenia in Balb/c mouse assessed as reduction of circulating lymphocytes at 0.5 mg/kg, po measured after 24 hrs relative to control; format: functional; outline: as §2
Mus musculus [13] = assay: Induction of lymphopenia in Balb/c mouse assessed as reduction of circulating lymphocytes at 1 mg/kg, po measured after 4 hrs relative to control; format: functional; outline: as §2
Mus musculus [14] = assay: Induction of lymphopenia in Balb/c mouse assessed as reduction of circulating lymphocytes at 10 mg/kg, po measured after 4 hrs relative to control; format: functional; outline: as §2
Mus musculus [15] = assay: Induction of lymphopenia in Balb/c mouse assessed as reduction of circulating lymphocytes at 10 mg/kg, po measured after 24 hrs relative to control; format: functional; outline: as §2
hERG (KCNH2) = hERG (KCNH2) (Homo sapiens, UniProt Q12809); assay: Inhibition of human ERG expressed in HEK293 cells assessed as inhibition of peak tail current at 0.3 uM by patch clamp analysis; format: cell-based; details: HEK293 cells expressing human ERG
Chain of hERG (KCNH2) (Q12809 whole entry): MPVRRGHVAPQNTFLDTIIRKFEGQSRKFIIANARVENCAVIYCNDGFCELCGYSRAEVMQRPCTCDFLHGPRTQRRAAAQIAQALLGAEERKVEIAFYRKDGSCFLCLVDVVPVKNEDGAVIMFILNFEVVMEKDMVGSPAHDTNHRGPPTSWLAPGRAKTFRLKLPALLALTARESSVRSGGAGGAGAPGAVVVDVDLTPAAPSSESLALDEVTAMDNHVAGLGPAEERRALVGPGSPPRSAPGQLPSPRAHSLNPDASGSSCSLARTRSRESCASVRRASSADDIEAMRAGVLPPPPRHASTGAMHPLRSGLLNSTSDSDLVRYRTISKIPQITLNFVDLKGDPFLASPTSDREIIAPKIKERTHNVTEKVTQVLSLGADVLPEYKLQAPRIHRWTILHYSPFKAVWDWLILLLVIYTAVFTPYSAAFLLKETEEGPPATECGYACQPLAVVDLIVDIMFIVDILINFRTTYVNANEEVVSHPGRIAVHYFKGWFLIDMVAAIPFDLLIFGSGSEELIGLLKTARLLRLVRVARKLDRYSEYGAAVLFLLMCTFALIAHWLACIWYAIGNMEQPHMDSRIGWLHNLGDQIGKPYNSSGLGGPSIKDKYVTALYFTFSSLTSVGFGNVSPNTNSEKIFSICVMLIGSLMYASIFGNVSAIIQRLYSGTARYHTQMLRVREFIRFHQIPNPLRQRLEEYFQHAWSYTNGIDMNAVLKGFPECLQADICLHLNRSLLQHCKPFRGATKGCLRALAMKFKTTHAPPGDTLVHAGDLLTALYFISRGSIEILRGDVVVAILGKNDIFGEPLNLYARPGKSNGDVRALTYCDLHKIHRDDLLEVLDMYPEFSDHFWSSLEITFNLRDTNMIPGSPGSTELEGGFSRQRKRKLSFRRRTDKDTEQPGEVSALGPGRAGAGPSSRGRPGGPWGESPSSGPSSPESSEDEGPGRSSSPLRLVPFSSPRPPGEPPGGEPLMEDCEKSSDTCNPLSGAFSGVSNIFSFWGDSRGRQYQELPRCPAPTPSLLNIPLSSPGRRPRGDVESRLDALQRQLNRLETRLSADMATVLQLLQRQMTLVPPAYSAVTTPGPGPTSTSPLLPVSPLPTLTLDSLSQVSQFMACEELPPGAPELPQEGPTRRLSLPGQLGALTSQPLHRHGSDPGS
Outline: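 Whole-cell patch clamp on HEK293 cells stably expressing the cloned hERG α subunit, in aqueous buffer pH 7.4 at room temperature. Test pulses at 0.05 Hz stepped from holding to +20 mV for 2 s. Tail currents evoked by a subsequent voltage step. Inhibition measured on peak tail current.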

[16] = Inhibition of sodium channel (unknown origin) assessed as reduction in Na+ flux; parameters: species or system Homo sapiens
Cytochrome P450 3A4 = Cytochrome P450 3A4 (Homo sapiens, UniProt P08684); assay: Inhibition of CYP3A4 (unknown origin); format: ADME
Chain of Cytochrome P450 3A4 (P08684 whole entry): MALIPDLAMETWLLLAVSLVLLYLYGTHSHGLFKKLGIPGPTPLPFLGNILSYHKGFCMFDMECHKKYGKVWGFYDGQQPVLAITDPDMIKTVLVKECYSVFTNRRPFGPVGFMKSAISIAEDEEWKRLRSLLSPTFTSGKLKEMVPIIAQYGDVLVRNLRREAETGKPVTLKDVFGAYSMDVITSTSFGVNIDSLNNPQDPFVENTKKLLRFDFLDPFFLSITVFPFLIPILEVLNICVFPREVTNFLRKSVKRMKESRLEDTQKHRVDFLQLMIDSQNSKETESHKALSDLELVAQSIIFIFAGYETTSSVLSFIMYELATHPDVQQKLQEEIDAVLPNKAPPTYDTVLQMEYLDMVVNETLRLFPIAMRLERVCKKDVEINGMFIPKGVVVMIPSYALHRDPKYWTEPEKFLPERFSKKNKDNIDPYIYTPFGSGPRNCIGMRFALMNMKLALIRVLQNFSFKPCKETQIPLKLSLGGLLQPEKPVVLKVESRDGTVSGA

Cytochrome P450 2D6 = Cytochrome P450 2D6 (Homo sapiens, UniProt P10635); assay: Inhibition of CYP2D6 (unknown origin); format: ADME
Chain of Cytochrome P450 2D6 (P10635 whole entry): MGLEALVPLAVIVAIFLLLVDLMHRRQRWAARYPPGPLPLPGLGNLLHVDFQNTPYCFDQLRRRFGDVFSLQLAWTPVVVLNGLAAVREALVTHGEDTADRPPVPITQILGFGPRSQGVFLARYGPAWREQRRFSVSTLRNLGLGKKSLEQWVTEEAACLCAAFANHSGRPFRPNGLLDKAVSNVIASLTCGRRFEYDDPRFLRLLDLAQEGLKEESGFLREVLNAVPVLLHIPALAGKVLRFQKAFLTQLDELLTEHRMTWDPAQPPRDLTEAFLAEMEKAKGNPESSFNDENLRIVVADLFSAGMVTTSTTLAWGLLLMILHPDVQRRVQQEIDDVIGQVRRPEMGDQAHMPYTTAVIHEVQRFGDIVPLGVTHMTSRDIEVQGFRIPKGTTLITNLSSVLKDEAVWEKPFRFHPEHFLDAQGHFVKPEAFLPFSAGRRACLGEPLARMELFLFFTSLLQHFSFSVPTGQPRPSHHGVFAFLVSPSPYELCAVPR

Cytochrome P450 2C8 = target: T2, Cytochrome P450 2C8 (Homo sapiens, UniProt P10632); assay: Inhibition of CYP2C8 (unknown origin); format: ADME
T2 sequence (P10632 whole entry): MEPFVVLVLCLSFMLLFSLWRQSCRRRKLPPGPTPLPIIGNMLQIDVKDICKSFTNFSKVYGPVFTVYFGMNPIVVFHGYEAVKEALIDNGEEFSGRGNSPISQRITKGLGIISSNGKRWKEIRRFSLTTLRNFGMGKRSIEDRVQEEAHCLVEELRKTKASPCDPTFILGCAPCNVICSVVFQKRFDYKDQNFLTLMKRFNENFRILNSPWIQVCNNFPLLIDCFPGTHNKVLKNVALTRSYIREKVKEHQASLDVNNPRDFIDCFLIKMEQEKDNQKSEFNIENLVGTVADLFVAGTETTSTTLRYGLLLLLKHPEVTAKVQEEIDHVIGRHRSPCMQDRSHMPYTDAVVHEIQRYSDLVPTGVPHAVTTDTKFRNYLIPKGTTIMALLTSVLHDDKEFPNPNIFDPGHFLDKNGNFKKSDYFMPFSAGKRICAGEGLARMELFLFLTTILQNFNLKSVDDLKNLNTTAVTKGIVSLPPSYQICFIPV

Cytochrome P450 2C9 = Cytochrome P450 2C9 (Homo sapiens, UniProt P11712); assay: Inhibition of CYP2C9 (unknown origin); format: ADME
Chain of Cytochrome P450 2C9 (P11712 whole entry): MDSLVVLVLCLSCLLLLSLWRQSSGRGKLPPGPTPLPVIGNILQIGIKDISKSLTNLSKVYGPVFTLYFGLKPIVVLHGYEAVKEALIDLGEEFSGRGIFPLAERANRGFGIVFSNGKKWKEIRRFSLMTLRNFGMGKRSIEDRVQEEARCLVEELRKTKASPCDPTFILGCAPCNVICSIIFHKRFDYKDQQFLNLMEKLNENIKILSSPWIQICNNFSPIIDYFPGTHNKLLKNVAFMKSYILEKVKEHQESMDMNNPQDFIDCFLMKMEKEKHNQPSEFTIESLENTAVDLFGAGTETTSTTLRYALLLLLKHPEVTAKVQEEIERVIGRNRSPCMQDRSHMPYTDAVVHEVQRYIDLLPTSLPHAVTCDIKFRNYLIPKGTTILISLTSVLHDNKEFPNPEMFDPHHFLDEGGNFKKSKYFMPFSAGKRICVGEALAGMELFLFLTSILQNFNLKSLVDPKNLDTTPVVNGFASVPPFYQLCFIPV

Cytochrome P450 2C19 = Cytochrome P450 2C19 (Homo sapiens, UniProt P33261); assay: Inhibition of CYP2C19 (unknown origin); format: ADME
Chain of Cytochrome P450 2C19 (P33261 whole entry): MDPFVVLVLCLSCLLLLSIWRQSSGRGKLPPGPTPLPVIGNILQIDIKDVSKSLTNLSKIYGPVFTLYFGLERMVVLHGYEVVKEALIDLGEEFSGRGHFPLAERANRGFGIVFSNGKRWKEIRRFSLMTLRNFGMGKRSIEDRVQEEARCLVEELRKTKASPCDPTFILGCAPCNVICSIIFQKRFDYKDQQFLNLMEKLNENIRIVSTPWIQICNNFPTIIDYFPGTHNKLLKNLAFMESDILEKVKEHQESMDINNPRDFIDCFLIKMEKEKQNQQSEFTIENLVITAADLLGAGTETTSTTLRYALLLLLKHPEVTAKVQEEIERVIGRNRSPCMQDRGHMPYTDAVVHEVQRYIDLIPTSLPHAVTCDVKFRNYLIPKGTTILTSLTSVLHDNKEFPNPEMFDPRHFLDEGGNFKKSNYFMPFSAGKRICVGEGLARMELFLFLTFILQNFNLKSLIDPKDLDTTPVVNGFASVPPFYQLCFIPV

[17] = Half life in human liver microsomes; format: ADME, Microsome
[18] = Half life in rat liver microsomes; format: ADME, Microsome
[19] = Half life in mouse liver microsomes; format: ADME, Microsome
[20] = Half life in monkey liver microsomes; format: ADME, Macaca mulatta, Microsome; details: rhesus monkey
[21] = Unbound fraction in human plasma; format: ADME, cell-free
[22] = Unbound fraction in rat plasma; format: ADME, cell-free
[23] = Unbound fraction in mouse plasma; format: ADME, cell-free
[24] = Unbound fraction in cynomolgus monkey plasma; format: ADME, cell-free, Macaca fascicularis
[25] = Unbound fraction in dog plasma; format: ADME, cell-free, Canis lupus familiaris
[26] = Half life in mouse; format: ADME, organism-based; details: in vivo
Mus musculus [27] = assay: Suppression of experimental autoimmune-encephalomyelositis in MOG peptide induced C57BL/6 mouse EAE chronic model assessed as improvement in clinical scores at 0.5 to 4 mg/kg, po dosed every other day; format: functional, organism-based; details: dose 0.5-4 mg/kg
Outline: (§3)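 C57BL/6 female mice, 6–8 weeks, n=10 per group, immunized subcutaneously with MOG35-55 emulsified 1:1 in incomplete Freund's adjuvant plus M. tuberculosis H37RA. Oral dosing from day 1, every other day or daily as stated. Clinical scores graded up to 5 (death) and averaged per group. At termination, lumbar spinal cord taken for formalin fixation and paraffin sections stained with H&E and Luxol Fast Blue. Groups compared by one-way ANOVA with Tukey post test.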

Mus musculus [28] = assay: Suppression of experimental autoimmune-encephalomyelositis in MOG peptide induced C57BL/6 mouse EAE chronic model assessed as improvement in clinical scores at 4 mg/kg, po dosed every other day relative to control; format: functional; outline: as §3
Mus musculus [29] = assay: Suppression of experimental autoimmune-encephalomyelositis in MOG peptide induced C57BL/6 mouse EAE chronic model assessed as reduction in central nervous system damage at 0.5 to 4 mg/kg, po dosed every other day by hematoxylin and eosin staining based histological analysis relative to control; format: functional, organism-based; details: dose 0.5-4 mg/kg; outline: as §3
Mus musculus [30] = assay: Suppression of experimental autoimmune-encephalomyelositis in MOG peptide induced C57BL/6 mouse EAE chronic model assessed as improvement in clinical scores at 0.5 mg/kg, po dosed every other day relative to control; format: functional; outline: as §3

CCCCCC[C@@H]1CCc2cc([C@H]3CC[C@](N)(COP(=O)(O)O)C3)ccc2C1
EC50 [1]: 6.4 nM
EC50 [2]: > 1000 nM
IC50 [3]: > 1000 nM
Activity (Cerebellum [4]): Active
Activity (Cerebellum [5]): Active
Activity (Cerebellum [6]): 100%

CCCCCC[C@H]1CCc2cc([C@H]3CC[C@](N)(CO)C3)ccc2C1
inhibition in vivo at 0.5 mg/kg (Mus musculus [7]): 21%
inhibition in vivo at 30 mg/kg (Mus musculus [8]): 66%
inhibition in vivo at 30 mg/kg (Mus musculus [9]): 84%
Ratio [10]: 0.57

CCCCCC[C@H]1CCc2cc([C@H]3CC[C@](N)(COP(=O)(O)O)C3)ccc2C1
EC50 [1]: 60 nM
EC50 [2]: > 1000 nM
IC50 [3]: > 1000 nM
EC50 (Mus musculus [11]): 35 nM

CCCCCC[C@@H]1CCc2cc([C@H]3CC[C@](N)(CO)C3)ccc2C1 [BMS-986104]
inhibition in vivo at 0.5 mg/kg (Mus musculus [7]): 52%
inhibition in vivo at 0.5 mg/kg (Mus musculus [12]): 68%
inhibition in vivo at 30 mg/kg (Mus musculus [8]): 88%
inhibition in vivo at 30 mg/kg (Mus musculus [9]): 90%
Activity (Mus musculus [11]): Dose-dependent effect
inhibition in vivo at 1 mg/kg (Mus musculus [13]): 52%
inhibition in vivo at 10 mg/kg (Mus musculus [14]): 80%
inhibition in vivo at 10 mg/kg (Mus musculus [15]): 90%
Ratio [10]: 0.51
inhibition at 0.3 µM (hERG (KCNH2)): 36%
IC50 [16]: > 80000 nM
IC50 (Cytochrome P450 3A4): 19000 nM
IC50 (Cytochrome P450 2D6): > 20000 nM
IC50 (Cytochrome P450 2C8): 5000 nM
IC50 (Cytochrome P450 2C9): > 20000 nM
IC50 (Cytochrome P450 2C19): > 20000 nM
half-life [17]: 1.78 h
half-life [18]: 2 h
half-life [19]: 2 h
half-life [20]: 2 h
Fu [21]: < 1%
Fu [22]: < 1%
Fu [23]: < 1%
Fu [24]: < 1%
Fu [25]: < 1%
half-life [26]: 98 h
Activity (Mus musculus [27]): Dose-dependent effect
Activity (Mus musculus [28]): 55%
Activity (Mus musculus [29]): Active
Activity (Mus musculus [30]): 33%
